Measured values published in ChEMBL document CHEMBL3351428, “Uralsaponins M-Y, antiviral triterpenoid saponins from the roots of Glycyrrhiza uralensis” (J Nat Prod, 2014).

Key:
[1] = Antiviral activity against Influenza A virus A/WSN/33 (H1N1) infected in MDCK cells assessed as inhibition of virus-induced cell death at 100 uM after 36 hrs by CellTiter-Glo luminescent cell viability assay; format: functional, Influenza A virus (A/WSN/1933(H1N1))
Procedure, shortened: (§1)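 MDCK cells in DMEM/10% FBS with penicillin-streptomycin, seeded 1 × 10^5/well 24 h before infection (37 °C, 5% CO2). Virus was grown in MDCK with 2 μg/mL TPCK-trypsin. Compound premixed with virus 15 min at room temperature, then added after medium removal. Read at 36 h postinfection by microscopy, confirmed by CellTiter-Glo. Inhibition % computed from luminescence relative to DMSO with/without virus. IC50 measured for significant inhibitors.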

MDCK = experiment: Cytotoxicity against MDCK cells assessed as reduction in cell viability at 100 uM after 36 hrs by CellTiter-Glo luminescent assay; format: cell-based, Canis lupus familiaris; details: dog
Procedure, shortened: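 Uninfected MDCK cells, grown in DMEM with 10% FBS, 100 U/mL penicillin and 100 μg/mL streptomycin, were incubated with compound for 36 h. Cytopathic effect was scored by microscopy and confirmed by CellTiter-Glo luminescent viability read-out.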

[2] = Antiviral activity against Influenza A virus A/WSN/33 (H1N1) infected in MDCK cells assessed as inhibition of virus-induced cell death after 36 hrs by CellTiter-Glo luminescent cell viability assay; format: functional, cell-based, Influenza A virus (A/WSN/1933(H1N1)); procedure, shortened: as §1
[3] = tested on: Human immunodeficiency virus 1; experiment: Antiviral activity against VSV-G protein pseudotyped HIV1 infected in 293T cells assessed as inhibition of viral replication after 48 hrs by luciferase reporter assay; format: functional, organism-based; details: Human immunodeficiency virus 1, HEK-293T
Procedure, shortened: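 Pseudovirus was made by cotransfecting 293T cells with pNL-Luc-E and pHIT/G and harvesting filtered supernatant after 48 h. Capsid level was quantified by p24 ELISA. SupT1 cells were infected at MOI 1 with or without compound (efavirenz as positive control) at […] for 48 h. Luciferase read-out gave inhibition rate. Compounds above 50% at 100 μM were taken to IC50.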

[4] = tested on: Human immunodeficiency virus 1; experiment: Antiviral activity against VSV-G protein pseudotyped HIV1 infected in 293T cells assessed as inhibition of viral replication at 100 uM after 48 hrs by luciferase reporter assay; format: functional; details: Human immunodeficiency virus 1, HEK-293T

Structure (SMILES)	inhibition at 100 µM [1] [%]	Activity (MDCK)	IC50 [2] [µM]	IC50 [3] [µM]	inhibition at 100 µM [4] [%]
C[C@@H]1O[C@@H](O[C@H]2[C@H](O[C@H]3[C@H](O[C@H]4CC[C@]5(C)[C@H]6C(=O)C=C7[C@@H]8C[C@@](C)(C(=O)O)[C@H](O)C[C@]8(C)CC[C@@]7(C)[C@]6(C)CC[C@H]5C4(C)C)O[C@H](C(=O)O)[C@@H](O)[C@@H]3O)O[C@H](CO)[C@@H](O)[C@@H]2O)[C@H](O)[C@H](O)[C@H]1O	47.5	Non-toxic	42.7		
C[C@@H]1O[C@@H](O[C@@H]2CC(C)(C)C[C@H]3C4=CC(=O)[C@@H]5[C@@]6(C)CC[C@H](O[C@@H]7O[C@H](C(=O)O)[C@@H](O)[C@H](O)[C@H]7O[C@@H]7O[C@H](C(=O)O)[C@@H](O)[C@H](O)[C@H]7O)C(C)(C)[C@@H]6CC[C@@]5(C)[C@]4(C)CC[C@@]23C)[C@H](O)[C@H](O)[C@H]1O	47.5	Non-toxic	39.6		
CC(=O)O[C@@H]1C[C@](C)(C(=O)O)C[C@H]2C3=CC(=O)[C@@H]4[C@@]5(C)CC[C@H](O[C@H]6O[C@H](C(=O)O)[C@@H](O)[C@H](O)[C@H]6O[C@@H]6O[C@H](C(=O)O)[C@@H](O)[C@H](O)[C@H]6O)C(C)(C)[C@@H]5CC[C@@]4(C)[C@]3(C)CC[C@@]12C	47.5	Non-toxic	49.1	29.5	
CC1(C)[C@@H](O[C@@H]2O[C@H](C(=O)O)[C@@H](O)[C@H](O)[C@H]2O[C@@H]2O[C@H](C(=O)O)[C@@H](O)[C@H](O)[C@H]2O)CC[C@]2(C)[C@H]3C(=O)C=C4[C@@H]5C[C@]6(C)C[C@@H](OC6=O)[C@]5(C)CC[C@@]4(C)[C@]3(C)CC[C@@H]12				87.1	> 50
CC1(C)[C@@H](O[C@@H]2O[C@H](C(=O)O)[C@@H](O)[C@H](O)[C@H]2O[C@@H]2O[C@H](C(=O)O)[C@@H](O)[C@H](O)[C@H]2O)CC[C@]2(C)[C@H]3CC=C4[C@@H]5C[C@@](C)(C(=O)O)CC[C@]5(C)CC[C@@]4(C)[C@]3(C)CC[C@@H]12				83.2	> 50
CC1(C)[C@@H](O[C@H]2O[C@H](C(=O)O)[C@@H](O)[C@H](O)[C@H]2O[C@@H]2OC[C@H](O)[C@H](O)[C@H]2O)CC[C@]2(C)[C@H]3C(=O)C=C4[C@@H]5C[C@@](C)(C(=O)O)CC[C@]5(C)CC[C@@]4(C)[C@]3(C)CC[C@@H]12				85.1	> 50
CC(=O)O[C@@H]1C[C@](C)(C=O)C[C@H]2C3=CC(=O)[C@@H]4[C@@]5(C)CC[C@H](O)C(C)(C)[C@@H]5CC[C@@]4(C)[C@]3(C)CC[C@@]12C				69.2	> 50
CC1(C)[C@@H](O[C@@H]2O[C@H](CO)[C@@H](O)[C@H](O)[C@H]2O)CC[C@]2(C)[C@H]3C(=O)C=C4[C@@H]5C[C@@](C)(C(=O)O)CC[C@]5(C)CC[C@@]4(C)[C@]3(C)CC[C@@H]12				41.7	> 50
CC1(C)[C@@H](O)CC[C@]2(C)[C@H]3C(=O)C=C4[C@@H]5C[C@@](C)(C(=O)O)CC[C@]5(C)CC[C@@]4(C)[C@]3(C)CC[C@@H]12 [ENOXOLONE]				28.8	
CCOC(=O)C1=C[C@@H](OC(CC)CC)[C@H](NC(C)=O)[C@@H](N)C1 [OSELTAMIVIR PHOSPHATE]	78		45.6		
